Test results: article PMC3592994 (Hepatology (Baltimore, Md.), 2013)
Where a name gives a salt, the structure may show the parent alone.

Columns and labels:
[1] = system: Bsep, Mdr2, Ost-β, Sult2a1, Shp, Ntcp; assay: Hepatic gene expression in gavaged mice; assay type: in vivo, mouse
Method in brief: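 Female C57BL6 mice aged 7–8 weeks were gavaged twice daily for 2 days with 200 μL 20% cyclodextrin, 50 mg/kg cholic acid, or cholic acid plus 500 mg/kg test compound. Livers were harvested at 4 pm on day 2 after an 8-h fast, and hepatic gene expression was measured. Data are mean ± SEM, n = 6, by one-way ANOVA.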

[2] = target: T1, FXRα2 (Homo sapiens, UniProt Q96RI1); assay type: cell-based; conditions: for FXR transactivation relative to vehicle-treated control: 50 μM compound; for FXR transactivation relative to vehicle-treated control / EC50: 24 hours; for EC50: read-out: EC50 of FXR transactivation, agonist mode, 0-100 μM
T1 sequence (Q96RI1 1-472 isoform Q96RI1-2): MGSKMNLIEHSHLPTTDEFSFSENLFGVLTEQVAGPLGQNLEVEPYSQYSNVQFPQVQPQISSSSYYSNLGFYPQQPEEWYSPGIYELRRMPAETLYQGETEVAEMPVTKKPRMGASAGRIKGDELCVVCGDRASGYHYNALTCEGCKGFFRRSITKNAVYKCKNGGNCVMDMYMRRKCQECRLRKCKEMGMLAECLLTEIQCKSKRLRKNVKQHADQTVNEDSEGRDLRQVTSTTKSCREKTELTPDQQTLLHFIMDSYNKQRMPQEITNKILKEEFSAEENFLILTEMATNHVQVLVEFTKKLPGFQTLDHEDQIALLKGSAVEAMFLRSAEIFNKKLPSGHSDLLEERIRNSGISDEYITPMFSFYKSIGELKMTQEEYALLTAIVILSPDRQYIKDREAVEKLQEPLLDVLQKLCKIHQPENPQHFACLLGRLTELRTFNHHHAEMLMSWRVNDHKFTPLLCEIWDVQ
T1 sequence (P19793 1-462 partner): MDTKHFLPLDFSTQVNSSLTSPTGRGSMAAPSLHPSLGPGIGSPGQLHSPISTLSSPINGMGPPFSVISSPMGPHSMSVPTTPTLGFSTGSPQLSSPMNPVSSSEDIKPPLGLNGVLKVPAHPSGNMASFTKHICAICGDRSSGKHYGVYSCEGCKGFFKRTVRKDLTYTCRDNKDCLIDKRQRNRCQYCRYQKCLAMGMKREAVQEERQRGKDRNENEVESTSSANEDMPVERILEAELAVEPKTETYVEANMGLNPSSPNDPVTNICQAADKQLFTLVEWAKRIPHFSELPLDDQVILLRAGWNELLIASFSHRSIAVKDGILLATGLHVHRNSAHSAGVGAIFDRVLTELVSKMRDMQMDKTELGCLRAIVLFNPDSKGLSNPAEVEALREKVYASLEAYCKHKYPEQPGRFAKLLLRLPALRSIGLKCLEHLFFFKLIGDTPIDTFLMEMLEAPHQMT

[3] = target: T2, FXR-LBD (Homo sapiens, UniProt Q96RI1); assay: HTRF cofactor; assay type: biochemical; conditions: for CDCA-mediated recruitment of SRC-1 peptide to FXR-LBD: 9 or 100 μM CDCA, 0-600 μM compound, dose-dependent; for recruitment of SRC-1 peptide to FXR-LBD by compound alone: agonist mode, no CDCA
T2 sequence (Q96RI1 244-472 isoform Q96RI1-2): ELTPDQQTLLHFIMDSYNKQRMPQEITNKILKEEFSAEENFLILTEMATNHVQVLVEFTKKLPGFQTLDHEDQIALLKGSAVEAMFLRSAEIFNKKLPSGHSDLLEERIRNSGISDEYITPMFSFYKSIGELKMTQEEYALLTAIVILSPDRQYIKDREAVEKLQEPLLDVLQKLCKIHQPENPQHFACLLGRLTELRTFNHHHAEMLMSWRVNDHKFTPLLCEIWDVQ

[4] = system: FXR-mediated bile acid efflux in Huh7 cells; assay: Huh7 3H-taurocholic acid efflux; assay type: cell-based, human
Method in brief: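 Huh7 cells were pretreated overnight with vehicle or 0.5 μM GW4064 with or without 25–50 μM test compound. Cells were washed for 1.5 h, then ³H-taurocholic acid efflux over 5 min was measured. Data are mean ± SEM, n = 3, by one-way ANOVA.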

[5] = system: BSEP; assay: BSEP protein western blot in Huh7 cells; assay type: cell-based, human; conditions: 0.5 μM GW4064, 24 hours
[6] = system: FGF19; assay: Secreted FGF19 in Huh7 cell culture media; assay type: cell-based, human; conditions: for levels of secreted FGF19: 0.5 μM GW4064
Method in brief: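 Huh7 cells were incubated for 24 h with 0.5 μM GW4064 plus 0–100 μM test compound. FGF19 secreted into the culture medium was then assayed. Data are mean ± SEM, n = 3, by one-way ANOVA.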

[7] = system: BSEP, SHP; assay: BSEP and SHP gene expression in primary human hepatocytes; assay type: cell-based; conditions: 50 μM, 24 hours
[8] = system: BSEP, SHP, CYP7A1; assay type: cell-based, human; conditions: 50 μM, 24 hours; for induction of BSEP gene expression: scrambled siRNA group; for repression of CYP7A1 expression: siScramble group; for induction of SHP gene expression: siScrambled group, versus vehicle
[9] = Serum PM5S in gavaged mice by UPLC/MSMS; assay type: in vivo, mouse
Method in brief: (§1)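 Female C57BL6 mice aged 7–8 weeks were orally gavaged twice daily for 2 days (day 1 at 5:30 and 10:30 pm; day 2 at 8:30 am and 1:30 pm). Groups received 200 μL 20% cyclodextrin, 50 mg/kg cholic acid, or cholic acid plus 500 mg/kg test compound. After an 8-h fast, serum was collected at 4 pm on day 2 and analysed by UPLC/MSMS. Data are mean ± SEM, n ≥ 6, by one-way ANOVA.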

[10] = Serum bile acid concentrations in gavaged mice; assay type: in vivo, mouse; conditions: CA+PM5S co-gavaged mice versus vehicle or CA groups
Method in brief: as §1

[11] = system: BSEP; assay: BSEP gene expression in Huh7 cells; assay type: cell-based, human
Method in brief: (§2)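 Relative mRNA was quantified by qPCR. Data are mean ± SEM, n = 3, by one-way ANOVA against the agonist-alone or vehicle group.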

[12] = system: FGF19; assay: FGF19 gene expression in Huh7 cells; assay type: cell-based, human; conditions: 25-100 μM PM5S, 0.5 μM GW4064, 24 hours
Method in brief: as §2

[13] = system: SHP and MDR3; assay: SHP and MDR3 gene expression in Huh7 cells; assay type: cell-based, human; conditions: 0-100 μM PM5S, 0.5 μM GW4064, 24 hours
Method in brief: as §2

[14] = system: primary human hepatocytes; conditions: primary human hepatocytes ref 19; cited from earlier work
[15] = system: NTCP; conditions: NTCP-transfected Xenopus laevis oocytes ref 19; cited from earlier work
[16] = system: BSEP; conditions: X. laevis oocytes expressing BSEP ref 20; cited from earlier work

C[C@H](CCC(=O)O)[C@H]1CC[C@H]2[C@@H]3[C@H](O)C[C@@H]4C[C@H](O)CC[C@]4(C)[C@H]3C[C@H](O)[C@]12C [CA, cholic acid, reference compound]
Hepatic gene expression levels of Bsep, Mdr2, Ost-β, and Sult2a1 ([1]; CA group, 50 mg/kg versus vehicle): significantly induced

C[C@H](O)[C@H]1CC[C@H]2[C@@H]3CC[C@H]4C[C@@H](OS(=O)(=O)[O-])CC[C@]4(C)[C@H]3CC[C@]12C.[Na+] [EPAS, epiallo-pregnanediol 3-sodium sulfate]
activity of FXR in presence of CDCA [2]: inhibited
FXR transactivation relative to vehicle-treated control [2]: 183%
EC50 [2]: 22.6 µM
CDCA-mediated recruitment of SRC-1 peptide to FXR-LBD [3]: inhibited
recruitment of SRC-1 peptide to FXR-LBD by compound alone [3]: unable to induce

CC(C)c1onc(-c2c(Cl)cccc2Cl)c1COc1ccc(/C=C/c2cccc(C(=O)O)c2)c(Cl)c1 [GW4064, reference compound]
3HTC efflux ([4]; 0.5 μM GW4064 overnight, relative to vehicle): significantly increased
increase in BSEP protein levels ([5]; relative to vehicle): 1.5 fold
increase in secreted FGF19 ([6]; 0.5 μM GW4064, 24 hours): 2.8 fold

CC(=O)C1CCC2C3CC[C@@H]4C[C@@H](OS(=O)(=O)O)CC[C@]4(C)C3CC[C@]12C (stereo partly drawn) [EPS, epipregnanolone sulfate]
activity of FXR in presence of CDCA [2]: inhibited
FXR transactivation relative to vehicle-treated control [2]: 125%
EC50 [2]: 15.1 µM
CDCA-mediated recruitment of SRC-1 peptide to FXR-LBD [3]: inhibited
recruitment of SRC-1 peptide to FXR-LBD by compound alone [3]: unable to induce

C[C@H](CCC(=O)O)[C@H]1CC[C@H]2[C@@H]3[C@H](O)C[C@@H]4C[C@H](O)CC[C@]4(C)[C@H]3CC[C@]12C [CDCA, chenodeoxycholic acid, reference compound]
BSEP expression induction [7]: 7.5 fold
induction of BSEP gene expression [8]: 390%
repression of CYP7A1 expression [8]: > 90%
induction of SHP gene expression [8]: 481%

CC(=O)[C@H]1CC[C@H]2[C@@H]3CC[C@H]4C[C@@H](OS(=O)(=O)O)CC[C@]4(C)[C@H]3CC[C@]12C [PM5S, epiallopregnanolone sulfate]
Serum PM5S mean concentration ± SEM ([9]; mice gavaged 50 mg/kg cholic acid + 500 mg/kg PM5S twice daily for 2 days): 3208.6 ± 1847.1 µM
Serum PM5S mean concentration ± SEM ([9]; mice gavaged 50 mg/kg cholic acid twice daily for 2 days): 10.7 ± 9.6 µM
serum CA levels [10]: significantly raised
induction of Bsep and Mdr2 expression ([1]; CA+PM5S group compared to CA group): significantly abrogated
Shp and Ntcp expression levels ([1]; CA+PM5S, CA and vehicle groups): no differences
GW4064-induced increase in 3HTC efflux ([4]; cotreated with 25 or 50 μM PM5S, 0.5 μM GW4064): abolished
GW4064-mediated BSEP protein expression ([5]; 10 μM PM5S): inhibited
BSEP protein expression ([5]; 25-100 μM PM5S): completely abolished
CDCA-mediated BSEP expression ([11]; all PM5S concentrations tested, 50 μM CDCA, 24 hours): significantly reduced
GW4064-mediated BSEP gene expression ([11]; increasing PM5S doses (0-100 μM), 0.5 μM GW4064, 24 hours): completely abolished
levels of secreted FGF19 ([6]; 50 μM and 100 μM PM5S): reaching significance
levels of secreted FGF19 ([6]; cotreatment with 10 μM and 25 μM PM5S): trend towards a reduction
GW4064-mediated FGF19 gene expression [12]: significantly reduced
GW4064-mediated SHP and MDR3 gene expression [13]: significantly abrogated
BSEP expression [7]: modestly increased
SHP expression induction [7]: to a lesser extent than CDCA
PM5S concentrations abrogating CDCA-mediated FXR transactivity [2]: ≥ 5 µM
FXR transactivation relative to vehicle-treated control [2]: 182%
EC50 [2]: > 83 µM
CDCA-mediated recruitment of SRC-1 peptide to FXR-LBD [3]: able to inhibit
recruitment of SRC-1 peptide to FXR-LBD by compound alone [3]: unable to potentiate
induction of BSEP gene expression [8]: 160%
repression of CYP7A1 expression [8]: > 90%
induction of SHP gene expression [8]: 200%
Na+-dependent and Na+-independent influx of taurocholate [14]: reduce
taurocholate uptake by NTCP [15]: competitively inhibit
efflux of bile acids [16]: reduce the efflux
